Reference: ChEMBL document CHEMBL1123812, “Pyrroloisoquinoline antidepressants. 2. In-depth exploration of structure-activity relationships” (J Med Chem, 1987)
Activity calls are given as the source filed them.

What was measured:
Rattus norvegicus [1] = test: Ability to inhibit the uptake of tritiated serotonin(5-HT) at 0.1 mg/kg concentration; assay type: functional
Mus musculus [2] = species on record: Mus musculus; test: Gross behavioral effects ascertained in mice; D indicates significant depressant properties.; assay type: functional, organism-based
How it was run: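 Male Swiss Webster albino mice, 18–24 g, three per dose, given ip 1, 3, 10, 30, 100 and 300 mg/kg. Gross behaviour observed and held 4 days. Estimated LD50 range from lethality count on day 4. Scored as weak stimulant/depressant, significant stimulant, significant depressant or overt convulsant.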

Mus musculus [3] = test: (§1) Ability to antagonise intraperitoneal dose; inactive (<10% antagonism) at 30 mgjkg is represented as I-30.; assay type: functional, organism-based
How it was run: (§2)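 Swiss Webster male albino mice, nonfasted, 18–24 g, 10 per dose and in saline control. Compound given ip 30 min before TBZ 32 mg/kg ip. Motor activity and ptosis scored. Response corrected by Abbott's formula when control response was 90% or less. Doses expressed as free base.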

Mus musculus [4] = test: Ability to antagonise tetrabenazine (TBZ)-induced depression measured in mice for ptosis by 10 mg/kg i.p. dose; inactive (<10% antagonism) at 30 mgjkg is represented as I-30.; assay type: functional, organism-based; design: dose 10 mg/kg; how it was run: as §2
Rattus norvegicus [5] = species on record: Rattus norvegicus; test: Ability to inhibit the uptake of tritiated serotonin(5-HT) at 1 uM concentration; assay type: functional
How it was run: (§3)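 Rat synaptosomal uptake as above: striatal P2 for [3H]DA (50–300 nM, 3 min) and cortical P2 for [3H]5-HT (100–200 nM, 6 min). 37 °C after 10-min preincubation with compound. […] Blanks incubated in ice water. Filter-retained tritium counted by liquid scintillation.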

Rattus norvegicus [6] = species on record: Rattus norvegicus; test: Ability to inhibit the uptake of tritiated norepinephrine (NE) at 0.1 uM concentration; assay type: functional
How it was run: (§4)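 Male Wistar rat brain synaptosomes (P2 fraction): hypothalamus for NE, striatum for DA, cerebral cortex for 5-HT. Buffer is Tris- or HEPES-buffered salt medium with glucose, ascorbate and nialamide, pH 7.4 at 37 °C. Preincubated 10 min at 37 °C with compound. Uptake started with [3H]NE 100–300 nM, [3H]DA 50–300 nM or [3H]5-HT 100–200 nM, incubated 3 min (DA) or 6–10 min (NE, 5-HT). Blanks held on ice. Filtered, counted by scintillation.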

Rattus norvegicus [7] = species on record: Rattus norvegicus; test: Ability to inhibit the uptake of tritiated dopamine (DA) at 1 uM concentration; assay type: functional; how it was run: as §3
[8] = biological target: Norepinephrine transporter (Rattus norvegicus) (UniProt Q9WTR4); test: Ability to inhibit the uptake of [3H]norepinephrine (NE) 0.1 uM concentration at rat brain synaptosomes; assay type: functional, subcellular; how it was run: as §4
Rattus norvegicus [9] = species on record: Rattus norvegicus; test: Ability to inhibit the uptake of tritiated dopamine (DA) 0.1 uM concentration; assay type: functional; how it was run: as §4
Mus musculus [10] = species on record: Mus musculus; test: Gross behavioral effects ascertained in mice; W indicates weak stimulant or depressant activity of little significance.; assay type: functional, organism-based
How it was run: (§5)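 Male Swiss Webster mice, 18–24 g, three per dose, given ip doses of 1, 3, 10, 30, 100 and 300 mg/kg. Observed for gross behavior and held for 4 days. Scored as weak (W), stimulant (S), depressant (D) or convulsant (C).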

[11] = biological target: Sodium-dependent serotonin transporter (Rattus norvegicus) (UniProt P31652); test: Ability to inhibit the uptake of [3H]- serotonin(5-HT) 0.1 uM concentration at rat brain synaptosomes; assay type: functional, subcellular; how it was run: as §4
Rattus norvegicus [12] = species on record: Rattus norvegicus; test: Ability to inhibit the uptake of tritiated serotonin(5-HT) %inhibition; assay type: functional
How it was run: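 Rat brain synaptosomes (male Wistar P2 fraction) from hypothalamus (NE), striatum (DA) or cerebral cortex (5-HT), in Tris or HEPES Krebs-type medium with nialamide, pH 7.4. Preincubation 10 min at 37 °C with compound. Then [3H]NE 100–300 nM, [3H]DA 50–300 nM or [3H]5-HT 100–200 nM added for 3 min (DA) or 6–10 min (NE, 5-HT). Blanks kept on ice. Filtration and scintillation counting. Percent inhibition at 0.100 μM when weak.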

Mus musculus [13] = test: as §1; assay type: functional, organism-based; remark: listed apart in the source
How it was run: (§6)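 Nonfasted male Swiss Webster mice, 18–24 g, ten per dose level and in saline controls. Test compound given ip 30 min before tetrabenazine 32 mg/kg ip; dose expressed as free base. Motor activity and ptosis scored. Control response ≤90% corrected by Abbott's formula.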

Mus musculus [14] = test: Ability to antagonise intraperitoneal dose; inactive (<10% antagonism) at 30 mg/kg is represented as I-30.; assay type: functional, organism-based; design: dose 30 mg/kg; how it was run: as §6
[15] = biological target: Norepinephrine transporter (Rattus norvegicus, UniProt Q9WTR4); test: Inhibition of uptake of tritiated norepinephrine (NE) in rat synaptosomes; assay type: subcellular, Brain
[16] = biological target: Sodium-dependent dopamine transporter (Rattus norvegicus, UniProt P23977); test: Inhibition of the uptake of tritiated dopamine (DA) in rat synaptosomes; assay type: subcellular, Brain
Mus musculus [17] = species on record: Mus musculus; test: Antagonism of tetrabenazine (TBZ)-induced depression measured in mice by motor activity; assay type: functional; settings: Mus musculus; read-out: ED50; how it was run: as §6
[18] = biological target: Serotonin 2 (5-HT2) receptor (Rattus norvegicus, UniProt P30994+P08909+P14842); test: (§7) Binding affinity towards 5-hydroxytryptamine 2 receptor at 1.0 uM concentration; assay type: protein assay
Mus musculus [19] = species on record: Mus musculus; test: Antagonism of tetrabenazine (TBZ)-induced depression in mice measured for ptosis; assay type: functional; settings: Mus musculus; read-out: ED50; how it was run: as §6
[20] = biological target: Sodium-dependent serotonin transporter (Rattus norvegicus) (UniProt P31652); test: Inhibition of tritiated serotonin(5-HT) uptake at 0.1 uM concentration; assay type: functional; how it was run: as §4
[21] = biological target: Serotonin 1 (5-HT1) receptor (Rattus norvegicus) (UniProt P28564+P30940+P19327+P28565); test: Binding affinity towards serotonin S1 receptor at 1.0 uM; assay type: protein assay
How it was run: (§8)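 Rat brain crude synaptic membranes in 20 mM NaHEPES pH 7.5. Ligands: α1 cortex […] 0.4 nM, nonspecific with (-)-NE 100 μM, 30 min at 25 °C. […] D2 striatum [3H]spiperone 0.05 nM with (+)-butaclamol 1 μM, 45 min at 37 °C. S1 cortex [3H]5-HT 1 nM plus glutathione and MgCl2, with 5-HT 10 μM, 20 min at 37 °C. […] Samples filtered on GF/B and counted.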

[22] = biological target: Serotonin 2 (5-HT2) receptor (Rattus norvegicus) (UniProt P30994+P08909+P14842); test: as §7; assay type: protein assay; how it was run: as §8
Rattus norvegicus [23] = species on record: Rattus norvegicus; test: Ability to inhibit the uptake of tritiated norepinephrine (NE); assay type: functional; how it was run: as §4
[24] = biological target: Sodium-dependent dopamine transporter (Rattus norvegicus) (UniProt P23977); test: Inhibition of tritiated dopamine (DA) uptake at 0.1 uM concentration; assay type: functional; how it was run: as §4
[25] = biological target: D(2) dopamine receptor (Rattus norvegicus) (UniProt P61169); test: Binding affinity towards dopamine receptor D2 at 1.0 uM concentration; how it was run: as §8
[26] = biological target: T1, Adrenergic receptor alpha-1 (Rattus norvegicus, UniProt P15823+P23944+P43140); test: Binding affinity towards alpha-1 adrenergic receptor; assay type: protein assay
T1 sequence (P15823 whole entry): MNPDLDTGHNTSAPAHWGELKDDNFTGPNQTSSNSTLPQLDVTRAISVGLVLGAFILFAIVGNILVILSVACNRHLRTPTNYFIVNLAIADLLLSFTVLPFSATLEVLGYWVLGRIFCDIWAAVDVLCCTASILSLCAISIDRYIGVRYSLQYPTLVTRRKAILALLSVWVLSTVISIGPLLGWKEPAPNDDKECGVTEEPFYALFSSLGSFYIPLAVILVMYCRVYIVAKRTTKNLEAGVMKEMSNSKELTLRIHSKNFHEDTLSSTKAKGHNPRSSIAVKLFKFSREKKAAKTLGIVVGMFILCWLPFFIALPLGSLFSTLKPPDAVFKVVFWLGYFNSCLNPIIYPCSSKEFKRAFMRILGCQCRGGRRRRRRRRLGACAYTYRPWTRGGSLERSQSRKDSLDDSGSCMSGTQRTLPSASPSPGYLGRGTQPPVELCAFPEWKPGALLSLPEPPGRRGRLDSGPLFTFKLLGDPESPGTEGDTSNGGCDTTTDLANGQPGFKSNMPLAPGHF
T1 sequence (P23944 whole entry): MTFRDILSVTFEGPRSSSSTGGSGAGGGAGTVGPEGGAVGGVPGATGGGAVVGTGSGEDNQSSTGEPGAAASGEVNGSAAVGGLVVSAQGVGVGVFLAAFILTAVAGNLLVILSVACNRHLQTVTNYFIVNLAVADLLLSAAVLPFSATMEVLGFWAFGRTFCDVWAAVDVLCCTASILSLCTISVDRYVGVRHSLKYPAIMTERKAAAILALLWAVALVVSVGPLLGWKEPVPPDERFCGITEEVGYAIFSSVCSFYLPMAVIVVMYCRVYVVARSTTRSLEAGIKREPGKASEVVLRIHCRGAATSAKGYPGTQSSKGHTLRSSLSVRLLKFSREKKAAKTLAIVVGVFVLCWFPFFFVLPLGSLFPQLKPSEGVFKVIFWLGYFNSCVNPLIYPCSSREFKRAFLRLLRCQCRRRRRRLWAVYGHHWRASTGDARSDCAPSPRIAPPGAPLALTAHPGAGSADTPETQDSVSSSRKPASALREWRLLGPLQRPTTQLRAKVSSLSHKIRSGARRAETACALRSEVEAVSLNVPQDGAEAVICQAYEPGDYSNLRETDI
T1 sequence (P43140 whole entry): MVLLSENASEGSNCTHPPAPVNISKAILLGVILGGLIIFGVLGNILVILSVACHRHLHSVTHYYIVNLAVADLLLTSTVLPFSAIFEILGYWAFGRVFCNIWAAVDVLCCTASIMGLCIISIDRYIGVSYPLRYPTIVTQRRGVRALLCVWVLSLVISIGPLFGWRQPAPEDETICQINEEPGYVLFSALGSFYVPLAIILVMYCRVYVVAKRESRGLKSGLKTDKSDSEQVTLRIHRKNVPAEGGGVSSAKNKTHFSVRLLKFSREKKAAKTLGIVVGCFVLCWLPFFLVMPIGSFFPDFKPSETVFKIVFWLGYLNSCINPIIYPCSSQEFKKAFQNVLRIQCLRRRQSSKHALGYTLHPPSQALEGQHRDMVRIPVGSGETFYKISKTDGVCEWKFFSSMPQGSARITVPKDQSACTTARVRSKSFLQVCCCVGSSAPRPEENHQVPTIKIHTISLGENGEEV

[27] = biological target: D(1A) dopamine receptor (Rattus norvegicus) (UniProt P18901); test: Binding affinity towards dDopamine receptor D1 at 1.0 uM concentration; how it was run: as §8
[28] = biological target: Muscarinic acetylcholine receptor (Rattus norvegicus) (UniProt P08482+P08483+P08485+P08911+P10980); test: Binding affinity towards Muscarinic acetylcholine receptor at 1.0 uM concentration; assay type: protein assay
Mus musculus [29] = species on record: Mus musculus; test: Gross behavioral effects ascertained in mice; S indicates significant stimulant properties.; assay type: functional, organism-based; how it was run: as §5
[30] = biological target: Adrenergic receptor alpha-2 (Rattus norvegicus) (UniProt P22086+P19328+P22909); test: Binding affinity towards alpha-2 adrenergic receptor at 1.0 uM concentration; assay type: protein assay

Norepinephrine transporter, sequence (Q9WTR4 whole entry): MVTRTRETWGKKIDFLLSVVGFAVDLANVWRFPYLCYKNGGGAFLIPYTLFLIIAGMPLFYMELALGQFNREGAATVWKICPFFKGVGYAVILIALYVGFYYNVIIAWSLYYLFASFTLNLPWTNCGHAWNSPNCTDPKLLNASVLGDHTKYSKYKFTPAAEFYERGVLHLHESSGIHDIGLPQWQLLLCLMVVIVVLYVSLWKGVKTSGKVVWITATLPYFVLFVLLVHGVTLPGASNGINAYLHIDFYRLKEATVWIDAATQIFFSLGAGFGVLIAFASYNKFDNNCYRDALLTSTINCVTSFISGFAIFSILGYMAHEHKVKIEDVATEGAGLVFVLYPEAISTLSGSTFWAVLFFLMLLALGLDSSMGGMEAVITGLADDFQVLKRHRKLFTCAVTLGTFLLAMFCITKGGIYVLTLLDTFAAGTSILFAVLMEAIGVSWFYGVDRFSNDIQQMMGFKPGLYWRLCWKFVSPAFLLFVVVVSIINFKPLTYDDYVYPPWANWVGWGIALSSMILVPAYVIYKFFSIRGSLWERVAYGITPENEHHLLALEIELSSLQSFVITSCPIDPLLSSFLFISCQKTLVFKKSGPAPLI
Sodium-dependent serotonin transporter (Rattus norvegicus), sequence (P31652 whole entry): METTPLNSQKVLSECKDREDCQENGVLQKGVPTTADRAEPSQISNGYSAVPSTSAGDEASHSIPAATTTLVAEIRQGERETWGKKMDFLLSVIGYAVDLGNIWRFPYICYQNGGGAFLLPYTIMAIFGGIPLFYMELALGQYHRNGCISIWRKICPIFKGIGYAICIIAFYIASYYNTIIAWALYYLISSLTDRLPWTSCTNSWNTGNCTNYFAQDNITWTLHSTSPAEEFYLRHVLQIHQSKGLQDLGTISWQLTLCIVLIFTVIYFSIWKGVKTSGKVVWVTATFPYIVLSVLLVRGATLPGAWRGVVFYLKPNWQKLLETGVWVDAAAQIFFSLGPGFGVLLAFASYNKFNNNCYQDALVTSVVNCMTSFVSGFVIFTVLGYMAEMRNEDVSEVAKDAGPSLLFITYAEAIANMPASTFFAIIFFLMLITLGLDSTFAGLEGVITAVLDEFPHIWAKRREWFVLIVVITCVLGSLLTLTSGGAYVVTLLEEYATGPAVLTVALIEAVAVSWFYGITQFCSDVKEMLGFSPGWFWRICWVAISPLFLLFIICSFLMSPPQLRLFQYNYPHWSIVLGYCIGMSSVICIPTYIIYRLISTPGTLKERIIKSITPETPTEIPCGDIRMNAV
Sodium-dependent dopamine transporter, sequence (P23977 whole entry): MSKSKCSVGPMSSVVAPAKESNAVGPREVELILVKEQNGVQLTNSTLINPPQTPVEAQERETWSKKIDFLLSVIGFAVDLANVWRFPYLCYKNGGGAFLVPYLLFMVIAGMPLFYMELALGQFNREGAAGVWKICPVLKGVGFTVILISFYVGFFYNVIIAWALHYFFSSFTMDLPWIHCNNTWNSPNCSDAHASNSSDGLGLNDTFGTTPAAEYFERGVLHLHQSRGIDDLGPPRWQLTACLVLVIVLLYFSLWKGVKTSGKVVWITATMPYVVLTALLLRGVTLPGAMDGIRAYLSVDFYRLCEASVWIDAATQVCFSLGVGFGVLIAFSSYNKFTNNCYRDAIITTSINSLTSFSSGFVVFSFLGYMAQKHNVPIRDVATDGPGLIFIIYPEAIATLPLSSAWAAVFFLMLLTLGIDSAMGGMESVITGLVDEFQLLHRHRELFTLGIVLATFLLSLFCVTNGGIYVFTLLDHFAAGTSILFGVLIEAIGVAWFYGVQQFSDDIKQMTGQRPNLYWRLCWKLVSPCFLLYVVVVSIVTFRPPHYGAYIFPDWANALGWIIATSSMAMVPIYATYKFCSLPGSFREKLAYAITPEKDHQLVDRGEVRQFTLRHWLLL
D(2) dopamine receptor (Rattus norvegicus), sequence (P61169 whole entry): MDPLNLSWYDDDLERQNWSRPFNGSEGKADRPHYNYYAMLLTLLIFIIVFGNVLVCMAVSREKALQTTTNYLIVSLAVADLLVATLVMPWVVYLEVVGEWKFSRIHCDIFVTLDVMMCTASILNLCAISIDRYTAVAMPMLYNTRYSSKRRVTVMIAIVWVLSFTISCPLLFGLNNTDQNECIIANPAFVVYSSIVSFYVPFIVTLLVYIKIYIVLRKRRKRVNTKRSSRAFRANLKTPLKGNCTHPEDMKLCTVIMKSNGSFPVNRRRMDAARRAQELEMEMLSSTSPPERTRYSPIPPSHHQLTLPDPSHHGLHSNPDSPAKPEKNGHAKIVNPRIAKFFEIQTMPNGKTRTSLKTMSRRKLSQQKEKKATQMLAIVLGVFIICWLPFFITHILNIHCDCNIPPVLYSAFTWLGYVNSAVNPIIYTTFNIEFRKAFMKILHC
Norepinephrine transporter (Rattus norvegicus), sequence (Q9WTR4 as listed by the source): as the sequence (Q9WTR4 whole entry) above
Serotonin 2 (5-HT2) receptor (Rattus norvegicus), sequence (P08909 whole entry, looked up): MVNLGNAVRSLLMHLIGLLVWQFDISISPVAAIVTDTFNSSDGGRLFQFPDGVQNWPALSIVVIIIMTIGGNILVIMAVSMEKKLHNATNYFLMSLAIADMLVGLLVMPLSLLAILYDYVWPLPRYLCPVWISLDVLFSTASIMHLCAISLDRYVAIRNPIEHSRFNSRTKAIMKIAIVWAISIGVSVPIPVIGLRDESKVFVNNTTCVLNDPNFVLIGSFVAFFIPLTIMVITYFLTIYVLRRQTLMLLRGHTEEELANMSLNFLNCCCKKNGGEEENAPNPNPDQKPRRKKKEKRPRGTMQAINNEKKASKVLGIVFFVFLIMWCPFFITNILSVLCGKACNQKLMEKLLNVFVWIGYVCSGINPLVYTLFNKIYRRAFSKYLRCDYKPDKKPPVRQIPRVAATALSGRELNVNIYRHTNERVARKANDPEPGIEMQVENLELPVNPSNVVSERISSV
Serotonin 2 (5-HT2) receptor (Rattus norvegicus), sequence (P14842 whole entry, looked up): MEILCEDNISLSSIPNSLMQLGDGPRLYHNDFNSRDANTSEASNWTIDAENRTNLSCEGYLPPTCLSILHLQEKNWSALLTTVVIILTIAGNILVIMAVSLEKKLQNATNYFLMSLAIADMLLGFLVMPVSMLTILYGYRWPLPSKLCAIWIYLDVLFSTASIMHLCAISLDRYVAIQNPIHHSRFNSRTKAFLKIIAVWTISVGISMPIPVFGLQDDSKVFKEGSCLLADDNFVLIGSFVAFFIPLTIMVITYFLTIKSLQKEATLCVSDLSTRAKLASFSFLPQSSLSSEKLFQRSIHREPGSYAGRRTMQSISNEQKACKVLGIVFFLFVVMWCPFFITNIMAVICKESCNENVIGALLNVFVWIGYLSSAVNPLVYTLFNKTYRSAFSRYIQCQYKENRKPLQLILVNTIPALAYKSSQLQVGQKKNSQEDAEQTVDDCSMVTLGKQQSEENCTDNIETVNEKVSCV
Serotonin 2 (5-HT2) receptor (Rattus norvegicus), sequence (P30994 whole entry, looked up): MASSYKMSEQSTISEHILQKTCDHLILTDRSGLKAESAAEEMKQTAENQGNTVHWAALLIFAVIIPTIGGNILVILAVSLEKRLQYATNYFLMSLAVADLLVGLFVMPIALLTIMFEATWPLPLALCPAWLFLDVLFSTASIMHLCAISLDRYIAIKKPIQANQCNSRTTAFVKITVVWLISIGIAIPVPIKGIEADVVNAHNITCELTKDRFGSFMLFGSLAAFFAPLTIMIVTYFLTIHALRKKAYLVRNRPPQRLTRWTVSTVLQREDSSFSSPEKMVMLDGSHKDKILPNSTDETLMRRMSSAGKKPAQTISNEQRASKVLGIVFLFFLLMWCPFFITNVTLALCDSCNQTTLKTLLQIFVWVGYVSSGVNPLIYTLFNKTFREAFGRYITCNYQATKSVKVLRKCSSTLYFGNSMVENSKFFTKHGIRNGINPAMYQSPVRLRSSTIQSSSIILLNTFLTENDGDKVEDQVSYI
Sodium-dependent dopamine transporter (Rattus norvegicus), sequence (P23977 whole entry): as the sequence (P23977 whole entry) above
D(1A) dopamine receptor (Rattus norvegicus), sequence (P18901 whole entry): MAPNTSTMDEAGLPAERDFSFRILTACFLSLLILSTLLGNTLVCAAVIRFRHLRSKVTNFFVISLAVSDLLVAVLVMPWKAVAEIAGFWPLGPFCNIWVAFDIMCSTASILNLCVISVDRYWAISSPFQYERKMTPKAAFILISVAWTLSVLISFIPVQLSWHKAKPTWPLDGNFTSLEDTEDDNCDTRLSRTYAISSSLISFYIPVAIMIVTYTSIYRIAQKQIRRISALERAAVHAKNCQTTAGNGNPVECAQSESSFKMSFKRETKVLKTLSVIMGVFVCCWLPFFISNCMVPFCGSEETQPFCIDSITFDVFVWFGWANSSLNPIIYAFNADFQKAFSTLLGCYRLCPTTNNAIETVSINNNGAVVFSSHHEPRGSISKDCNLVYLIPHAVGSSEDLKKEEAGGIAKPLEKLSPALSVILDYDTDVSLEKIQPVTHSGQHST

SMILES: c1ccc([C@@H]2CN3CCC[C@H]3c3ccsc32)cc1
- inhibition in vivo at 0.1 mg/kg (Rattus norvegicus [1]): 28%
- behavior (Mus musculus [2]): Significant depressant
- ED50 (Mus musculus [3]): inactive
- ED50 (Mus musculus [4]): inactive

SMILES: Clc1ccc([C@@H]2CN3CCC[C@H]3c3ccccc32)c(Cl)c1
- Inhibition (Rattus norvegicus [5]): 52%
- Inhibition (Rattus norvegicus [6]): 31%
- Inhibition (Rattus norvegicus [7]): 34%

SMILES: c1ccc([C@@H]2CN3CCCC[C@H]3c3ccccc32)cc1
- inhibition [8]: 27%
- Ki (Rattus norvegicus [9]): 1000 nM
- behavior (Mus musculus [10]): Weak
- inhibition [11]: 11%

SMILES: Br.c1csc([C@@H]2CN3CCC[C@H]3c3ccsc32)c1
- Inhibition (Rattus norvegicus [12]): 2%
- ED50 (Mus musculus [13]): inactive
- ED50 (Mus musculus [14]): inactive
- behavior (Mus musculus [2]): Significant depressant

SMILES: O=C(Nc1ccccc1)Nc1ccc([C@@H]2CN3CCC[C@H]3c3ccccc32)cc1
- Ki [15]: 41.3 nM
- Ki [16]: 9.8 nM
- ED50 (Mus musculus [17]): > 60 mg/kg
- Ki [18]: 54 nM
- ED50 (Mus musculus [19]): 10 mg/kg

SMILES: Br.Fc1ccc([C@@H]2CN3CCC[C@H]3c3cc(F)ccc32)cc1
- inhibition [20]: 21%
- behavior (Mus musculus [10]): Partial stimulant
- inhibition [21]: -9%
- inhibition [22]: 5%
- Ki (Rattus norvegicus [23]): ~100 nM
- ED50 (Mus musculus [17]): > 60 mg/kg
- inhibition [24]: 38%
- inhibition [25]: 48%
- ED50 (Mus musculus [19]): 1.6 mg/kg

SMILES: Br.Oc1ccc([C@@H]2CN3CCC[C@@H]3c3ccccc32)cc1
- Ki [15]: 0.74 nM
- Ki [26]: 252 nM
- Ki [16]: 5.1 nM
- inhibition [27]: 27%
- inhibition [28]: 3%
- behavior (Mus musculus [29]): Stimulant
- ED50 (Mus musculus [17]): 0.4 mg/kg
- inhibition [30]: 70%
- inhibition [25]: 65%
- ED50 (Mus musculus [19]): 0.09 mg/kg
